# A selection: hits, their analogues and other compounds. The true share with any hit is near 1.8%.
# ATG4B inh – ATG4B protease inhibitors, primary screen, biochemical, fluorescence, uHTS; AID 504462, 2011; ATG4B cleavage of LC3-PLA2, NBD-HPC fluorescence, 1 h; inhibition, % at 8.33 µM; Cysteine protease ATG4B (Homo sapiens), Q9Y4P1; actives 0.51% (n = 340,000); in the data active = inhibition above about 40%
# Target sequence (Q9Y4P1 whole entry, looked up): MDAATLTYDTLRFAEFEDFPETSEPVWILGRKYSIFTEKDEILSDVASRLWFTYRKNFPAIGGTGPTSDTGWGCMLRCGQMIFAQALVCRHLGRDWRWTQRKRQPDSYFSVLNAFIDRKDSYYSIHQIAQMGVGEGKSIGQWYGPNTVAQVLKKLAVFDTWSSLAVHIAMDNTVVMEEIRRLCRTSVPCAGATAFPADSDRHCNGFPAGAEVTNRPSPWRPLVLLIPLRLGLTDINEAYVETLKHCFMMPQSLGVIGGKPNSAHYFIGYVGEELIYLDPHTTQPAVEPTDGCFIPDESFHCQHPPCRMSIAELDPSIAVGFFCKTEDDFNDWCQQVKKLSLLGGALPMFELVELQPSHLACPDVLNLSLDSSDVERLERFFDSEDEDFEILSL
# Bfl-1 A1 inh – caspase 3/7 activation in MEF A1-2A-BIM cells, primary screen, A1 inhibitor project, cell-based, luminescence, HTS; Caspase-Glo 3/7 luminescence, 3 h; percent of clofoctol response, vehicle zero; caspase activation, % (no concentration beside the values); actives 0.066% (n = 330,000); AID 2462, 2010;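 active = over half of replicate activation scores above 10%, or exactly half above 10 with the replicate mean above 10; inconclusive = replicate mean below 10 yet half the replicates above 10; inactive = over half of replicates below 10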
# HKDC1 inhibitor – HKDC1 hexokinase inhibitors, primary screen, biochemical, fluorescence, uHTS. recombinant HKDC1, G6PDH/diaphorase resazurin coupled fluorescence. inhibition, % at 20 µM. Q2TB90. actives 0.16% (n = 340,000);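 active = inhibition above about 35% when tested at 20 µM, limit read from the data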;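 note: plate controls were DMSO wells with enzyme for no effect and DMSO wells lacking enzyme for full effect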
#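 Test system: recombinant HKDC1 (HK5) hexokinase enzyme, produced in-house; Amount: enzyme 5 µg/mL final; Buffer or medium: Tris pH 8.0 buffer with MgCl2, Tween-20, BSA, BME; Reagent: glucose and ATP substrates; Doses: 20 µM test compound, 1% DMSO; Incubation: 90 min reaction incubation at room temperature, dark; Detection: resorufin fluorescence at 613 nm.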
# HDAC3 inh – HDAC3 deacetylase inhibitors, primary screen, biochemical, fluorescence, cell-free homogeneous | Histone deacetylase 3 (Homo sapiens), O15379 | recombinant HDAC3, fluorogenic peptide/trypsin coupled | inhibition, % at 8.3 µM | actives 0.15% (n = 320,000) | AID 2718, 2010; in the data active = inhibition above about 26%, passing the limit was not always enough; inconclusive = no clear call, values can overlap the other calls
# AI-2 QS mod – Vibrio harveyi AI-2 quorum sensing modulators, primary screen, JMH597 strain, luminescence/OD600 ratio. Vibrio harveyi JMH597 AI-2 luminescence/OD600 ratio, 9 h; hits give low values; strain lacks LuxN and CqsS sensors; 0 = neutral-control median. AID 2094, 2009. actives 0.4% (n = 300,000). activity change, % at 7.5 µM; in the data active = activity change below about -75%, passing the limit was not always enough; inconclusive = no clear call, values can overlap the other calls;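 note: luminescence divided by OD600 gain over 9 h not by final OD600 alone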
# LANA-H2A inh – blockers of LANA interaction with H2A/H2B – biochemical, FP readout, HTS, primary screen. Protein LANA1 (Human herpesvirus 8 type P (isolate GK18)), Q9QR71. cell-free LANA-H2A/H2B peptide, fluorescence polarization. inhibition, % (test concentration not listed). actives 0.6% (n = 320,000). AID 2629, 2010; in the data active = inhibition mostly above about 10%, no sharp cut-off; inactive = mostly below about 6.7%
# HKDC1 act conf – HKDC1 hexokinase activators, confirmation, biochemical, single concentration; inhibition, % at 20 µM; recombinant HKDC1, G6PDH/diaphorase resazurin fluorescence; hits give low values; actives 14% (n = 740); AID 504708, 2011; shares compounds with HKDC1 inhibitor;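 active = inhibition at or below a set negative limit, negative inhibition meaning the enzyme was activated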
# * hit, by the source's call; ? = inconclusive; / = no result given.
SMILES,ATG4B inh,Bfl-1 A1 inh,HKDC1 inhibitor,HDAC3 inh,AI-2 QS mod,LANA-H2A inh,HKDC1 act conf
O=S(=O)(NCCc1ccc(F)cc1)c1ccc(F)cc1Br,-3,/,0,/,/,/,/
O=c1c2ccccc2nc2n1CCC2,6,0,82*,-5,18,-3,67
CN(C(=O)c1ccc(NC(=O)Cc2ccc(NC(=O)C3CCCN(C(=O)c4ccccc4)C3)cc2)cc1)C1CCCC1 (stereo not given),-9,/,1,/,/,/,/
COc1ccc(NC(=O)CSc2ccc(-c3ccco3)nn2)cc1OC,-7,0,43*,10,10,1,44
CC1=NOC(=O)/C1=C\c1ccc(-c2ccc(Br)cc2)o1,27,/,42*,/,16,/,12
O=C1C=C(NCCc2ccccc2)C2(CCCCC2)O1,6,1,-3,-2,12,-1,/
O=C(O)c1ccccc1C(=O)NC1Cc2ccccc2C1,4,0,-6,1,-10,1,/
CC(=O)Nc1ccc(S(=O)(=O)NCCC(=O)OC(C)C(=O)c2ccc(C)cc2)cc1 (stereo not given),-1,1,35*,-4,19,6,-16
NC(=S)N/N=C/c1ccc(Br)o1,-9,-1,-55,2,21,-2,-10
Cc1ccccc1CNC(=O)c1ccccc1SCC(=O)NCc1ccco1,-1,/,-3,/,/,/,/
CCOc1cc(/C=C2\CN(C)C/C(=C\c3ccc(O)c(OCC)c3)C2=O)ccc1O,-10,0,24,6,-8,-12,/
O=C(Nc1ccc(F)cc1)C(=O)c1c(O)[nH]c2ccc([N+](=O)[O-])cc12,16,-7,42*,2,41,0,-4
O=C1c2ccccc2-c2onc3ccc(Oc4ccccc4)c1c23,0,0,34,5,23,0,28
COc1ccc(CN2CCn3nc(C(=O)NC(C)C)cc3C2=O)cc1,0,1,-75,-5,40,7,-28
Cc1ccc(NC(=O)CN2C(=O)S/C(=C/c3ccc(-c4cc(C(=O)O)ccc4C)o3)C2=O)cc1C,8,0,43*,0,20,5,1
O=C(NNc1ccccc1Br)C(O)(c1cccc(C(F)(F)F)c1)c1cccc(C(F)(F)F)c1,-3,0,-11,0,11,6,/
C=C(CO)C1Cc2cc(C(C)=O)ccc2O1 (stereo not given),-7,0,-2,-5,12,-3,/
CCCCn1c(N)c(N(CC(C)C)C(=O)c2ccc(OC)c(S(=O)(=O)N3CCOCC3)c2)c(=O)[nH]c1=O,-10,/,-5,/,/,/,/
FC(F)(F)c1cccc(NC(=S)NNC(=S)Nc2cccc(C(F)(F)F)c2)c1,/,0,/,?,32,1,/
COc1ccc(OC)c(S(=O)(=O)N2CCCC(C(=O)N3CCOCC3)C2)c1 (stereo not given),-4,0,2,-8,12,1,/
Cc1nc2c3cc(F)ccc3n(Cc3ccccc3)c2s1,2,0,-60,-4,4,-6,-61*
COc1ccccc1CNC1CCCc2ccccc21 (stereo not given),-2,-2,-2,4,9,0,/
COCc1cc(SC2CCCCC2)nc(C)n1,-2,0,46*,7,-3,2,-28
O=C(COc1ccccc1/C=C\c1[nH]c(=O)[nH]c(=O)c1[N+](=O)[O-])Nc1ccccc1,-7,0,40*,-4,3,0,9
O=C1C=C(N(CCO)Cc2ccccc2)c2ccccc2C1=O,33,/,35*,/,40,/,29
SMILES,ATG4B inh,Bfl-1 A1 inh,HKDC1 inhibitor,HDAC3 inh,AI-2 QS mod,LANA-H2A inh,HKDC1 act conf
COc1cccc2c1C(=O)C=C(C)C2=O,-4,0,-43,-2,28,0,-31
O=C(O)c1ccccc1-c1c2cc(I)c(=O)c(I)c-2oc2c(I)c(O)c(I)cc12,-6,0,69*,10,/,-90,43
COc1ccccc1N(C)S(=O)(=O)c1ccc(Cl)c(C(=O)NCC2(N(C)C)CCCCC2)c1,-7,1,42*,-6,26,-3,-28
Cc1cccc(C)c1NC(=O)CN(C)C(=O)CC1CC2CCC1C2 (stereo not given),-5,0,5,-6,/,-5,/
CO/C(N)=C(\C#N)N=Cc1ccccc1Cl,-1,-1,-3,2,24,5,/
COc1cc(SC#N)ccc1N=Cc1c(C)[nH]n(-c2ccc(Cl)cc2)c1=O,-4,-1,-41,5,-4,5,-38*
COc1ccc(C2=CC3=C(Br)C(=O)C(C)(O)C(=O)C3=CO2)cc1 (stereo not given),21,-1,34,2,38,-1,-5
O=C(NCc1ccccn1)c1cc(S(=O)(=O)N2CCN(c3ccccc3)CC2)ccc1Cl,-5,0,73*,5,39,-6,-3
CCc1nc(Nc2ccc3c(c2)OCO3)c2oc3ccccc3c2n1,18,-1,3,1,4,-3,/
O=C(O)Cc1cn(Cc2cccc(Cl)c2)c2ccccc12,1,0,-3,-2,13,-1,/
O=C(CCCc1ccccc1)NCc1ccccc1Cl,8,1,-2,9,2,1,/
Cc1nn(-c2ccccc2)nc1CNC(=O)c1ncoc1-c1ccccc1,-2,0,2,6,25,-8,/
CCCCCCCCCC(=O)NNC(=O)c1c(O)c2ccccc2n(CC)c1=O,-6,0,-41,-2,23,4,-21
O=C(CCCSCCCC(=O)NN=Cc1ccccc1)NN=Cc1ccccc1,-11,/,0,/,/,/,/
CCc1cccc(C)c1NC(=O)c1cc(C)oc1C,1,0,-7,4,12,2,/

# High-throughput results as filed in PubChem BioAssay.
